Reference: ChEMBL document CHEMBL4808178 (J Med Chem, 2021)
The source made the active and inactive calls. No cut-off for these calls is given here.

Columns and labels:
[1] = test system: L02; assay: Cytotoxicity against human L02 cells assessed as reduction in cell viability incubated for 72 hrs by MTT assay; type: cell-based; details: L02, 72 h
In short: (§1)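 About 5 × 10³ cells/well, seeded overnight at 37 °C, 5% CO₂, in DMEM or RPMI-1640 with 10% FBS and antibiotics. DMSO-dissolved compounds diluted in medium, exposure 72 h.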

[2] = test system: T-24; assay: Cytotoxicity against human T24 cells assessed as reduction in cell viability incubated for 72 hrs by MTT assay; type: functional, cell-based; details: T-24, 72 h; in short: as §1
[3] = test system: HT-29; assay: Cytotoxicity against human HT-29 cells assessed as reduction in cell viability incubated for 72 hrs by MTT assay; type: functional, cell-based; details: HT-29, 72 h
[4] = test system: MCF7; assay: Cytotoxicity against human MCF7 cells assessed as reduction in cell viability incubated for 72 hrs by MTT assay; type: functional, cell-based; details: MCF7, 72 h; in short: as §1
[5] = test system: PC-3; assay: Cytotoxicity against human PC3 cells assessed as reduction in cell viability incubated for 72 hrs by MTT assay; type: functional, cell-based; details: PC-3, 72 h; in short: as §1
[6] = test system: HCT-116; assay: Cytotoxicity against human HCT-116 cells assessed as reduction in cell viability incubated for 72 hrs by MTT assay; type: functional, cell-based; details: HCT-116, 72 h; in short: as §1
[7] = target: Dual specificity protein kinase CLK2 (Homo sapiens, UniProt P49760); assay: Inhibition of human CLK2 incubated for 2 hrs
[8] = test system: HCT-116; assay: Inhibition of cell stemness in human HCT116 cells assessed as inhibition of CD44+/CD133+ expression at 20 uM after 24 hrs by flow cytometry analysis; type: functional
In short: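 ALDH⁺ HCT-116 subpopulation sorted by flow cytometry; 2 × 10⁵ cells/well seeded overnight at 37 °C, 5% CO₂; treated 20 μM for 24 h (vehicle DMSO); stained with PE anti-CD133 and FITC anti-CD44 30 min; CD44⁺/CD133⁺ read by flow cytometry.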

[9] = test system: HCT-116; assay: Inhibition of cell stemness in human HCT116 cells assessed as morphological alterations at 5 uM after 10 days by microscopic analysis; type: functional, cell-based; details: time 10.0 day
In short: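 Sorted ALDH⁺ HCT-116 cells, 800/well, in serum-free DMEM with B27 (1:50), EGF 20 ng/mL, β-FGF 10 ng/mL; co-incubated with compound (5 μM) or DMSO vehicle for 10 days; sphere number, diameter and morphology scored from microscopy images; mean ± SD, n = 3.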

Chain of Dual specificity protein kinase CLK2 (P49760 whole entry): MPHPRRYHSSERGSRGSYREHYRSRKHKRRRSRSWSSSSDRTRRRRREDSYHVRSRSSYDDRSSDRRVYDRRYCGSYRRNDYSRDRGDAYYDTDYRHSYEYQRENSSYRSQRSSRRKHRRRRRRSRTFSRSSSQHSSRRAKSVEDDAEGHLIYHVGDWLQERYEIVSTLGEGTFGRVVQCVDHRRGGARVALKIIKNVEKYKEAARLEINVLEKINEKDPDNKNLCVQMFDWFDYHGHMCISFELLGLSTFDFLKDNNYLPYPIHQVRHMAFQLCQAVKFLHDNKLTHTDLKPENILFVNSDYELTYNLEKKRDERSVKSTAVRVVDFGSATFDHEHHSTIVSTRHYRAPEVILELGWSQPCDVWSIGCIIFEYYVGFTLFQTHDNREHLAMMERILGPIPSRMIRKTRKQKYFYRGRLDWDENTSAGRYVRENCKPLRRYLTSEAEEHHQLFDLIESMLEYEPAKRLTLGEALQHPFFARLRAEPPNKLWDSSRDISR

O=C(NO)c1ccc2c(c1)nc(Nc1cccc(Cl)c1)c1ccncc12
IC50 [1]: 21.4 µM | IC50 [2]: 3.89 µM | IC50 [3]: 9.98 µM | IC50 [4]: 7.66 µM | IC50 [5]: 15.1 µM | IC50 [6]: 8.62 µM

NCCCNC(=O)c1ccc2c(c1)nc(Nc1cccc(Cl)c1)c1ccncc12
IC50 [1]: 85 µM | IC50 [2]: 37.3 µM | IC50 [3]: 9.87 µM | IC50 [4]: 19.7 µM | IC50 [5]: 14.1 µM | IC50 [6]: 15.9 µM

O=C(O)CCCNC(=O)c1ccc2c(c1)nc(Nc1cccc(Cl)c1)c1ccncc12
IC50 [1]: 32.2 µM | IC50 [2]: 21.1 µM | IC50 [3]: 14.5 µM | IC50 [4]: 19.6 µM | IC50 [5]: 4.2 µM | IC50 [6]: 24.8 µM

O=C(OCCF)c1ccc2c(c1)nc(Nc1cccc(Cl)c1)c1ccncc12
IC50 [1]: 57.8 µM | IC50 [2]: 5.91 µM | IC50 [3]: 7.8 µM | IC50 [4]: 5.98 µM | IC50 [5]: 6.4 µM | IC50 [6]: 4.28 µM | IC50 [7]: 0.00106 µM

O=C(NCCBr)c1ccc2c(c1)nc(Nc1cccc(Cl)c1)c1ccncc12
IC50 [1]: 66.7 µM | IC50 [2]: 8.95 µM | IC50 [3]: 8.01 µM | IC50 [4]: 14.9 µM | IC50 [5]: 8.76 µM | IC50 [6]: 28.1 µM | IC50 [7]: 0.0247 µM

O=C(NCC(F)F)c1ccc2c(c1)nc(Nc1cccc(Cl)c1)c1ccncc12
IC50 [1]: 18.4 µM | IC50 [2]: 18.1 µM | IC50 [4]: 10.4 µM | IC50 [5]: 6.12 µM | IC50 [6]: 16.5 µM

O=C(NCCCO)c1ccc2c(c1)nc(Nc1cccc(Cl)c1)c1ccncc12
IC50 [1]: 74.2 µM | IC50 [2]: 18.8 µM | IC50 [3]: 11.8 µM | IC50 [4]: 7.71 µM | IC50 [5]: 8.94 µM | IC50 [6]: 13.7 µM

O=C(OCCI)c1ccc2c(c1)nc(Nc1cccc(Cl)c1)c1ccncc12
IC50 [1]: 43.5 µM | IC50 [2]: 17.5 µM | IC50 [3]: 17.1 µM | IC50 [4]: 10.7 µM | IC50 [5]: 10 µM | IC50 [6]: 17.7 µM | IC50 [7]: 0.00169 µM

C#CCNC(=O)c1ccc2c(c1)nc(Nc1cccc(Cl)c1)c1ccncc12
IC50 [1]: 28.4 µM | IC50 [2]: 18.5 µM | IC50 [3]: 16.4 µM | IC50 [4]: 13.9 µM | IC50 [5]: 7.6 µM | IC50 [6]: 21.2 µM

CC(=O)c1cc2c(o1)C(=O)c1ccccc1C2=O [NAPABUCASIN]
inhibition at 20 µM [8]: 89% | inhibition [9]: Active

O=C(NCCN1CCCCC1)c1ccc2c(c1)nc(Nc1cccc(Cl)c1)c1ccncc12
IC50 [1]: 14.3 µM | IC50 [2]: 3.24 µM | IC50 [3]: 13.8 µM | IC50 [4]: 3.74 µM | IC50 [5]: 6.08 µM | IC50 [6]: 8.6 µM

O=C(OCCc1ccccn1)c1ccc2c(c1)nc(Nc1cccc(Cl)c1)c1ccncc12
IC50 [1]: 24.9 µM | IC50 [2]: 22.5 µM | IC50 [3]: 9.52 µM | IC50 [4]: 10.1 µM | IC50 [5]: 11 µM | IC50 [6]: 6.91 µM

CN(C)CCNC(=O)c1ccc2c(c1)nc(Nc1cccc(Cl)c1)c1ccncc12
IC50 [1]: 17.3 µM | IC50 [2]: 5.93 µM | IC50 [3]: 5.08 µM | IC50 [4]: 6.01 µM | IC50 [5]: 11.1 µM | IC50 [6]: 12.8 µM

CS(=O)(=O)NC(=O)c1ccc2c(c1)nc(Nc1cccc(Cl)c1)c1ccncc12
IC50 [1]: 28.4 µM | IC50 [2]: 23.5 µM | IC50 [3]: 17.8 µM | IC50 [4]: 12.2 µM | IC50 [5]: 4.16 µM | IC50 [6]: 13.2 µM

O=C(OCCC(Cl)Cl)c1ccc2c(c1)nc(Nc1cccc(Cl)c1)c1ccncc12
IC50 [1]: 22 µM | IC50 [2]: 20.6 µM | IC50 [3]: 18.4 µM | IC50 [4]: 14.2 µM | IC50 [5]: 13.5 µM | IC50 [6]: 20.8 µM

O=C(NCCN1CCOCC1)c1ccc2c(c1)nc(Nc1cccc(Cl)c1)c1ccncc12
IC50 [1]: 37.8 µM | IC50 [2]: 8.73 µM | IC50 [3]: 13.4 µM | IC50 [4]: 11 µM | IC50 [5]: 3.28 µM | IC50 [6]: 7.98 µM | IC50 [7]: 0.0219 µM

O=C(O)CCNC(=O)c1ccc2c(c1)nc(Nc1cccc(Cl)c1)c1ccncc12
IC50 [1]: 72.8 µM | IC50 [2]: 24.4 µM | IC50 [3]: 19.9 µM | IC50 [4]: 24.6 µM | IC50 [5]: 16.2 µM | IC50 [6]: 4.6 µM

O=C(OCC(F)F)c1ccc2c(c1)nc(Nc1cccc(Cl)c1)c1ccncc12
IC50 [1]: 83.9 µM | IC50 [2]: 22.7 µM | IC50 [3]: 8.09 µM | IC50 [4]: 9.85 µM | IC50 [5]: 22.1 µM | IC50 [6]: 7.52 µM | IC50 [7]: 0.00154 µM

O=C(OCCOCCOCCO)c1ccc2c(c1)nc(Nc1cccc(Cl)c1)c1ccncc12
IC50 [1]: 30.7 µM | IC50 [2]: 14.1 µM | IC50 [3]: 12.6 µM | IC50 [4]: 13.6 µM | IC50 [5]: 19.2 µM | IC50 [6]: 9.71 µM

O=C(OCCO)c1ccc2c(c1)nc(Nc1cccc(Cl)c1)c1ccncc12
IC50 [1]: 45.1 µM | IC50 [2]: 16.6 µM | IC50 [3]: 10.9 µM | IC50 [4]: 15.2 µM | IC50 [5]: 9.15 µM | IC50 [6]: 10.9 µM | IC50 [7]: 0.00238 µM

COC(=O)CCNC(=O)c1ccc2c(c1)nc(Nc1cccc(Cl)c1)c1ccncc12
IC50 [1]: > 200 µM | IC50 [2]: 10.7 µM | IC50 [3]: 3.52 µM | IC50 [4]: 4.51 µM | IC50 [5]: 9.94 µM | IC50 [6]: 8.13 µM | IC50 [7]: 0.0097 µM

O=C(NCCN1CCCC1)c1ccc2c(c1)nc(Nc1cccc(Cl)c1)c1ccncc12
IC50 [1]: 16 µM | IC50 [2]: 3.23 µM | IC50 [3]: 7.94 µM | IC50 [4]: 8.6 µM | IC50 [5]: 10.1 µM | IC50 [6]: 8.79 µM

COC(=O)CCCNC(=O)c1ccc2c(c1)nc(Nc1cccc(Cl)c1)c1ccncc12
IC50 [1]: 89.1 µM | IC50 [2]: 12.9 µM | IC50 [3]: 20.6 µM | IC50 [4]: 19.8 µM | IC50 [5]: 4.89 µM | IC50 [6]: 5.91 µM

NCCNC(=O)c1ccc2c(c1)nc(Nc1cccc(Cl)c1)c1ccncc12
IC50 [1]: 111 µM | IC50 [2]: 14.4 µM | IC50 [3]: 11.4 µM | IC50 [4]: 4.88 µM | IC50 [5]: 5.48 µM | IC50 [6]: 7.26 µM | IC50 [7]: 0.0196 µM
